Legend:
[1] = Selectivity index, ratio of IC50 for human BJ cells to IC50 for human A549 cells; assay type: functional
Outline: (§1)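 MTT assay in normal cells and A549: seeding at 5 × 10³ cells/well for 24 h, 48 h compound exposure, then 5 mg/mL MTT for 4 h, DMSO solubilisation and absorbance at 570 nm. IC50 values came from dose–response curves of at least three independent experiments. Selectivity ratio = IC50 in normal cells / IC50 in A549.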

[2] = test system: A549; assay: Induction of apoptosis in human A549 cells assessed as late apoptotic cells at 4 nM after 24 hrs by Annexin V-FITC/propidium iodide staining based flow cytometry (reference value: 0.08%); assay type: functional
[3] = test system: A549; assay: Induction of apoptosis in human A549 cells assessed as live cells at 4 nM after 24 hrs by Annexin V-FITC/propidium iodide staining based flow cytometry (reference value: 98.84%); assay type: functional
[4] = test system: HeLa; assay: Antiproliferative activity against human HeLa cells after 48 hrs by MTT assay; assay type: functional, cell-based
Outline: (§2)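 MTT assay: log-phase cells plated at 5 × 10³/well for 24 h, then exposed to a range of test concentrations for 48 h. MTT (5 mg/mL) added for 4 h, formazan dissolved in DMSO, absorbance read at 570 nm. IC50 is the concentration giving 50% growth inhibition, from dose-response curves; at least three independent experiments, mean ± SE.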

[5] = test system: RKO; assay: Growth inhibition of human RKO cells after 48 hrs by MTT assay; assay type: functional, cell-based; outline: as §2
[6] = Inhibition of porcine brain tubulin polymerization measured every 60 secs for 90 mins by DAPI staining based fluorescence assay; set-up: species or system Sus scrofa
Outline: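 Purified tubulin was tested in a kit assay. Final buffer: 80 mM PIPES sesquisodium (pH 6.9), 2.0 mM MgCl₂, 0.5 mM EGTA, 1 mM GTP, 10.2% glycerol. Compound (0.1–10 μM) was prewarmed at 37 °C for 1 min before tubulin was added. DAPI reporter fluorescence (ex 340 / em 410 nm) was read every 60 s for 90 min. Area under the curve gave percent inhibition versus control and the IC50.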

[7] = test system: A549; assay: Induction of apoptosis in human A549 cells assessed as early apoptotic cells at 4 nM after 24 hrs by Annexin V-FITC/propidium iodide staining based flow cytometry (reference value: 0.98%); assay type: functional
[8] = test system: MDA-MB-231; assay: Growth inhibition of human MDA-MB-231 cells after 48 hrs by MTT assay; assay type: functional, cell-based; settings: MDA-MB-231, 48 h; outline: as §2
[9] = test system: A549; assay: Induction of apoptosis in human A549 cells assessed as necrotic cells at 4 nM after 48 hrs by Annexin V-FITC/propidium iodide staining based flow cytometry relative to control; assay type: functional
[10] = test system: A549; assay: Induction of apoptosis in human A549 cells assessed as necrotic cells at 2 nM after 48 hrs by Annexin V-FITC/propidium iodide staining based flow cytometry relative to control; assay type: functional
[11] = test system: A549; assay: Cell cycle arrest in human A549 cells assessed as accumulation at G2/M phase at 4 nM up to 24 hrs by propidium iodide staining based flow cytometry (reference value: 10.13%); assay type: functional
Outline: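 A549 seeded in six-well plates at 3 × 10⁵ cells/well and treated for 12 or 24 h; vehicle 0.01% DMSO. Cells fixed overnight in ice-cold 70% ethanol, treated with RNase A at 37 °C for 30 min, then stained with PI at 4 °C for 30 min. About 10 000 events acquired by flow cytometry at 488 nm; three experiments.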

[12] = test system: MCF7; assay: Antiproliferative activity against human MCF7 cells after 48 hrs by MTT assay; assay type: functional, cell-based; settings: MCF7, 48 h; outline: as §2
[13] = test system: A549/CDDP; assay: Growth inhibition of human A549/CDDP cells after 48 hrs by MTT assay; assay type: functional, cell-based; outline: as §2
[14] = test system: HCT-116; assay: Growth inhibition of human HCT116 cells after 48 hrs by MTT assay; assay type: functional, cell-based; settings: HCT-116, 48 h; outline: as §2
[15] = test system: L02; assay: Antiproliferative activity against human LO2 cells after 48 hrs by MTT assay; assay type: cell-based; settings: L02, 48 h; outline: as §2
[16] = test system: A549; assay: Induction of apoptosis in human A549 cells assessed as early apoptotic cells at 2 nM after 24 hrs by Annexin V-FITC/propidium iodide staining based flow cytometry (reference value: 0.98%); assay type: functional
[17] = test system: A549; assay: Induction of apoptosis in human A549 cells assessed as late apoptotic cells at 2 nM after 48 hrs by Annexin V-FITC/propidium iodide staining based flow cytometry (reference value: 0.03%); assay type: functional
[18] = test system: A549; assay: Induction of apoptosis in human A549 cells assessed as necrotic cells at 4 nM after 24 hrs by Annexin V-FITC/propidium iodide staining based flow cytometry (reference value: 0.10%); assay type: functional
[19] = test system: MGC-803; assay: Antiproliferative activity against human MGC803 cells after 48 hrs by MTT assay; assay type: functional, cell-based; settings: MGC-803, 48 h; outline: as §2
[20] = test system: A549; assay: Induction of apoptosis in human A549 cells assessed as early apoptotic cells at 2 nM after 48 hrs by Annexin V-FITC/propidium iodide staining based flow cytometry (reference value: 1.48%); assay type: functional
[21] = Growth inhibition of human HepG2/DOX cells after 48 hrs by MTT assay; assay type: functional, cell-based; outline: as §2
[22] = Resistance factor, ratio of IC50 for human A549/CDDP cells to IC50 for human A549 cells; assay type: functional
Outline: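 MTT assay: log-phase cells were seeded at 5 × 10³/well for 24 h, then exposed to a concentration series for 48 h. MTT (5 mg/mL) was added for 4 h, formazan was dissolved in DMSO, and A570 was read. IC50 values came from dose–response curves of at least three independent experiments. Resistance factor = IC50 in the resistant line / IC50 in the parental sensitive line.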

[23] = Selectivity index, ratio of IC50 for HLF to IC50 for human A549 cells; outline: as §1
[24] = test system: A549; assay: Induction of apoptosis in human A549 cells assessed as live cells at 4 nM after 48 hrs by Annexin V-FITC/propidium iodide staining based flow cytometry (reference value: 98.49%); assay type: functional
[25] = test system: BJ; assay: Antiproliferative activity against human BJ cells after 48 hrs by MTT assay; assay type: cell-based; outline: as §2
[26] = test system: LoVo; assay: Growth inhibition of human LoVo cells after 48 hrs by MTT assay; assay type: functional, cell-based; outline: as §2
[27] = test system: A549; assay: Induction of apoptosis in human A549 cells assessed as live cells at 2 nM after 24 hrs by Annexin V-FITC/propidium iodide staining based flow cytometry (reference value: 98.84%); assay type: functional
[28] = test system: A549; assay: Induction of apoptosis in human A549 cells assessed as late apoptotic cells at 4 nM after 48 hrs by Annexin V-FITC/propidium iodide staining based flow cytometry (reference value: 0.03%); assay type: functional
[29] = test system: A549; assay: Growth inhibition of human A549 cells after 48 hrs by MTT assay; assay type: functional, cell-based; settings: A549, 48 h
[30] = test system: HepG2; assay: Growth inhibition of human HepG2 cells after 48 hrs by MTT assay; assay type: functional, cell-based; settings: HepG2, 48 h; outline: as §2
[31] = test system: A549; assay: Induction of apoptosis in human A549 cells assessed as early apoptotic cells at 4 nM after 48 hrs by Annexin V-FITC/propidium iodide staining based flow cytometry (reference value: 1.48%); assay type: functional
[32] = test system: A549; assay: Induction of apoptosis in human A549 cells assessed as live cells at 2 nM after 48 hrs by Annexin V-FITC/propidium iodide staining based flow cytometry (reference value: 98.49%); assay type: functional
[33] = Selectivity index, ratio of IC50 for human LO2 cells to IC50 for human A549 cells; assay type: functional; outline: as §1
[34] = Antiproliferative activity against HLF after 48 hrs by MTT assay; assay type: cell-based; settings: Homo sapiens; outline: as §2
[35] = test system: A549; assay: Induction of apoptosis in human A549 cells assessed as necrotic cells at 2 nM after 24 hrs by Annexin V-FITC/propidium iodide staining based flow cytometry (reference value: 0.10%); assay type: functional
[36] = test system: A549; assay: Induction of apoptosis in human A549 cells assessed as late apoptotic cells at 2 nM after 24 hrs by Annexin V-FITC/propidium iodide staining based flow cytometry (reference value: 0.08%); assay type: functional

With `Cc1nc(N(C)c2ccc([Se]C#N)cc2)c2ccccc2n1` the “Ratio IC50” value [1] was 3.7, the Activity [2] was 5.58% and the Activity [3] was 64.96%. The IC50 [4] was 9 nM, the IC50 [5] was 9 nM and the IC50 [6] was 3120 nM. It also gave an Activity [7] of 27.46%, an IC50 [8] of 20 nM and an Activity [9] of 7.59%. It also gave an Activity [10] of 1.94%, an Activity [11] of 69.69% and an IC50 [12] of 19 nM. For the same molecule, the IC50 [13] was 32 nM, the IC50 [14] was 15 nM and the IC50 [15] was 37 nM. The Activity [16] was 13.55%, the Activity [17] was 5.78% and the Activity [18] was 1.77%. The IC50 [19] was 12 nM, the Activity [20] was 17.56% and the IC50 [21] was 29 nM. For the same molecule, the “Ratio IC50” value [22] was 3.56, the “Ratio IC50” value [23] was 4.6 and the Activity [24] was 40.54%. It also gave an IC50 [25] of 33 nM, an IC50 [26] of 32 nM and an Activity [27] of 82.96%. It also gave an Activity [28] of 29.41%, an IC50 [29] of 11 nM and an IC50 [30] of 9 nM. The Activity [31] was 21.45%, the Activity [32] was 74.73% and the “Ratio IC50” value [33] was 4.1. It also gave an IC50 [34] of 41 nM, an Activity [35] of 1.11% and an Activity [36] of 2.38%.

From ChEMBL document CHEMBL4020840, “Synthesis and Biological Evaluation of Selenium-Containing 4-Anilinoquinazoline Derivatives as Novel Antimitotic Agents” (J Med Chem, 2018)
